# In ChEMBL document CHEMBL3804796, “Discovery of Novel 3,3-Disubstituted Piperidines as Orally Bioavailable, Potent, and Efficacious HDM2-p53 Inhibitors” (ACS Med Chem Lett, 2016):
# Experiments:
# [1] = target: T1, Tumour suppressor p53/oncoprotein Mdm2 (Homo sapiens, UniProt Q00987); test: Inhibition of human recombinant His-tagged MDM2 (1 to 118 residues) interaction with FAM-tagged p53-based peptide (unknown origin) incubated for 15 mins by fluorescence polarization assay; type: protein assay
# T1 sequence (P04637 whole entry, the tested form may be a part): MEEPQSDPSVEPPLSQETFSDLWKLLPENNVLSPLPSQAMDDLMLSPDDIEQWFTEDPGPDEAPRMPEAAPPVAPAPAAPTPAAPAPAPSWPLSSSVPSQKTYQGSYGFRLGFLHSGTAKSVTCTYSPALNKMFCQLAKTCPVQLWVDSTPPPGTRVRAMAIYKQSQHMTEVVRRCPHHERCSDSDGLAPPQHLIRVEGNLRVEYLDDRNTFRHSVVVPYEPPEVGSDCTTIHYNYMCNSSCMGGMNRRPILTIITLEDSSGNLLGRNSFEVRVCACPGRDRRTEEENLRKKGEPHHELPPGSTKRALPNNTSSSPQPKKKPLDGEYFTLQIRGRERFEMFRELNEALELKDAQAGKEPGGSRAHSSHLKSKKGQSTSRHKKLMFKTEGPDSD
# T1 sequence (Q00987 whole entry, the tested form may be a part): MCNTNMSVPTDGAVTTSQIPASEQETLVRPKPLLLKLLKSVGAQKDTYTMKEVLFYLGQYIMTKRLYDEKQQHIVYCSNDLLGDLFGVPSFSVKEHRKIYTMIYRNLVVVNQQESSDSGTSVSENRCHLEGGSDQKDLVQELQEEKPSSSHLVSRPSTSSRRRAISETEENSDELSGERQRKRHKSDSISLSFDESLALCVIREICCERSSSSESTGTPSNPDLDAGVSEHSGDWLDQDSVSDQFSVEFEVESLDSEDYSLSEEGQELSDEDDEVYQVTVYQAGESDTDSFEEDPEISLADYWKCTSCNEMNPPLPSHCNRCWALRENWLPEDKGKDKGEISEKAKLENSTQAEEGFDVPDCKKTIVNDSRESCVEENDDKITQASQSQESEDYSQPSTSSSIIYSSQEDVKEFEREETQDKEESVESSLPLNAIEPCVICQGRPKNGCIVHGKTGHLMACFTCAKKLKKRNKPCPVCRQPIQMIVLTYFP
# [2] = Antiproliferative activity against human SJSA1 cells expressing wild type p53 after 72 hrs by CellTitre-Glo assay; conditions: SJSA-1, 72 h
# [3] = Antiproliferative activity against human HCT116 cells expressing wild type p53 after 72 hrs by CellTitre-Glo assay; type: functional, cell-based; conditions: HCT-116, 72 h
# How it was run: (§1)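 Cancer cell lines of known p53 coding-region status (checked by direct sequencing) were exposed to the compound for 72 h. Viability was read with CellTiter-Glo, and the IC50 was taken from these readings.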
# SK-UT-1 = test: Antiproliferative activity against human SK-UT-1 cells harboring mutant p53 after 72 hrs by CellTitre-Glo assay; type: functional, cell-based; conditions: SK-UT-1, 72 h; how it was run: as §1
# [4] = Antiproliferative activity against p53 null human H1299 cells after 72 hrs by CellTitre-Glo assay; type: functional, cell-based; conditions: NCI-H1299, 72 h; how it was run: as §1
# [5] = target: T1, Tumour suppressor p53/oncoprotein Mdm2; test: Inhibition of MDM2/p53 interaction in human HCT116 cells assessed as activation of p53 transcription by luciferase reporter gene assay; type: cell-based, HCT-116
# How it was run: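 p53 transcriptional activation measured in HCT116 cells with a p53 response element–driven luciferase reporter (P53RE-Luc).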
# SJSA-1 = test: Induction of apoptosis in human SJSA1 cells assessed as caspase 3/7 activation; type: functional, cell-based
# [6] = Solubility of compound in pH 7.4 phosphate buffer; type: physicochemical
# [7] = Intrinsic clearance in human liver microsomes; type: ADME; conditions: read-out: CLH
# Mus musculus = test: Dose normalized AUC (0 to 24 hrs) in mouse at 1 mg/kg, po administered as single dose; type: ADME, organism-based; conditions: in vivo
# How it was run: (§2)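 Single oral dose of 1 mg/kg. Vehicle was 20% HPBCD for mouse and 0.4% HPMC for dog and monkey. Plasma AUC over 0–24 h, dose-normalized, reported in μM·h.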
# Canis familiaris = test: Dose normalized AUC (0 to 24 hrs) in dog at 1 mg/kg, po administered as single dose; type: ADME, organism-based, Canis lupus familiaris; conditions: in vivo; how it was run: as §2
# Rhesus monkey = test: Dose normalized AUC (0 to 24 hrs) in monkey at 1 mg/kg, po administered as single dose; type: ADME, organism-based, Macaca mulatta; conditions: in vivo; how it was run: as §2
# [8] = Permeability from apical to basolateral side in human Caco2 cells; type: ADME, cell-based; conditions: Caco-2, read-out: permeability
# A2780 = test: Antitumor activity against human A2780 cells xenografted in nude mouse harboring wild type p53 assessed as tumor growth inhibition at 40 mg/kg, ip once weekly for 15 days relative to control; conditions: 360 h, read-out: TGI
# [9] = AUC in mouse at 20 mg/kg, po or 2 mg/kg, iv; type: ADME, organism-based; conditions: in vivo
# [10] = Oral bioavailability in mouse at 20 mg/kg; type: ADME, organism-based; conditions: in vivo
# A549 = test: Antitumor activity against human A549 cells xenografted in nude mouse assessed as tumor growth inhibition at 20 mg/kg, ip once weekly for 30 days relative to control; type: functional; conditions: 720 h, read-out: TGI
# How it was run: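 Mice bearing A549 NSCLC xenografts. The test agent was given orally, either daily or intermittently (daily for 3 days, then 4 days off). Paclitaxel was given at 20 mg/kg ip weekly, alone or in combination. Read-out was tumor growth inhibition.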
SMILES,IC50 [1],IC50 [2],also measured
CCC[C@H]1N(C(=O)c2cnccc2C(F)(F)F)CCC[C@@]1(Oc1csc(C(F)(F)F)c1)C(=O)N1CCN(c2ccccc2OCC(C)(C)O)CC1,23 nM,600 nM,
CCC[C@@H]1N(C(=O)c2cnccc2C(F)(F)F)CCC[C@]1(Oc1nc(C(F)(F)F)cs1)C(=O)N1CCN(c2ccccc2OCCO)CC1 (racemic),1100 nM,,
CCC[C@H]1N(C(=O)c2cnccc2C(F)(F)F)CCC[C@@]1(Oc1cc(I)cs1)C(=O)N1CCN(c2ccccc2OCCO)CC1 (racemic),90 nM,,
CCC[C@H]1N(C(=O)c2cnccc2C(F)(F)F)CCC[C@@]1(Oc1csc(C(F)(F)F)c1C)C(=O)N1CCN(c2ccccc2OCCO)CC1,58 nM,,
COCCOc1ccccc1N1CCN(C(=O)[C@]2(Oc3ccc(C(F)(F)F)cc3)CCCN(C(=O)c3cnccc3C(F)(F)F)[C@@H]2CCO)CC1,,530 nM,
CCC[C@H]1N(C(=O)c2cnccc2C(F)(F)F)CCC[C@@]1(Oc1cc(C(F)(F)F)sc1C)C(=O)N1CCN(c2ccccc2OCCO)CC1,470 nM,,
CCC[C@H]1N(C(=O)c2cnccc2C(F)(F)F)CCC[C@@]1(Oc1csc(C(F)(F)F)c1Cl)C(=O)N1CCN(c2ccccc2OCCO)CC1,130 nM,,
"CCC[C@@H]1N(C(=O)c2cnccc2C(F)(F)F)CCC[C@]1(Oc1csc(C(F)(F)F)c1)C(=O)N1CCN(c2ccccc2OCCO)CC1 (single isomer, unassigned)",15 nM,180 nM,IC50 [3]: 390 nM; IC50 (SK-UT-1): > 17000 nM; IC50 [4]: > 17000 nM; EC50 [5]: 400 nM; IC50 (SJSA-1): 300 nM; solubility [6]: 10 µM; CLint scaled [7]: 14 mL/min/kg; AUC/dose (Mus musculus): 2 µM·h; AUC/dose (Canis familiaris): 0.2 µM·h; AUC/dose (Rhesus monkey): 0.3 µM·h
"CCC[C@@H]1N(C(=O)c2cnccc2C(F)(F)F)CCC[C@]1(Oc1csc(C(F)(F)F)c1)C(=O)N1CCN(c2ccccc2OCCC(C)(C)C(=O)O)CC1 (single isomer, unassigned)",10 nM,280 nM,
CCC[C@H]1N(C(=O)c2cnccc2C(F)(F)F)CCC[C@@]1(Oc1csc(C(F)(F)F)c1)C(=O)N1CCN(c2ccccc2OC(C)(C)CO)CC1,25 nM,1100 nM,
CCC[C@H]1N(C(=O)c2cnccc2C(F)(F)F)CCC[C@@]1(Oc1csc(C(F)(F)F)c1)C(=O)N1CCN(c2ccccc2OCC(=O)O)CC1,2 nM,1100 nM,Papp A→B [8]: 0.7 ×10⁻⁶ cm/s; AUC/dose (Mus musculus): 0.02 µM·h
COc1ccccc1N1CCN(C(=O)C2(Oc3ccc(C(F)(F)F)cc3)CCCN(C(=O)c3cnccc3C(F)(F)F)C2)CC1 (stereo not given),,5500 nM,
CC(=O)O[C@@]12CO[C@@H]1C[C@H](O)[C@@]1(C)C(=O)[C@H](O)C3=C(C)[C@@H](OC(=O)[C@H](O)[C@@H](NC(=O)OC(C)(C)C)c4ccccc4)C[C@@](O)([C@@H](OC(=O)c4ccccc4)[C@H]21)C3(C)C [DOCETAXEL ANHYDROUS],,,inhibition in vivo at 40 mg/kg (A2780): 53%
CCC[C@H]1N(C(=O)c2cnccc2C(F)(F)F)CCC[C@@]1(Oc1cccs1)C(=O)N1CCN(c2ccccc2OCCO)CC1 (racemic),2900 nM,,
"CCC[C@@H]1N(C(=O)c2cnccc2C(F)(F)F)CCC[C@]1(Oc1csc(C(F)(F)C(F)(F)F)c1)C(=O)N1CCN(c2ccccc2OCCO)CC1 (single isomer, unassigned)",25 nM,1100 nM,
CCC[C@@H]1N(C(=O)c2cnccc2C(F)(F)F)CCC[C@]1(Oc1cc(C(F)(F)F)cs1)C(=O)N1CCN(c2ccccc2OCCO)CC1 (racemic),170 nM,,
"CCC[C@@H]1N(C(=O)c2cnccc2C(F)(F)F)CCC[C@]1(Oc1csc(C(F)(F)F)c1)C(=O)N1CCN(c2ccccc2OCC2(CC(=O)O)CC2)CC1 (single isomer, unassigned)",33 nM,,
"CCC[C@@H]1N(C(=O)c2cnccc2C(F)(F)F)CCC[C@]1(Oc1ccc(C(F)(F)F)cc1)C(=O)N1CCN(c2ccccc2OCCO)CC1 (single isomer, unassigned)",40 nM,460 nM,AUC [9]: 8.7 µM·h; bioavailability [10]: 92%; Papp A→B [8]: 9.9 ×10⁻⁶ cm/s; CLint scaled [7]: 23 mL/min/kg; AUC/dose (Mus musculus): 1.2 µM·h
CCC[C@H]1N(C(=O)c2cnccc2C(F)(F)F)CCC[C@@]1(Oc1csc(C(F)(F)F)c1)C(=O)N1CCN(c2ccccc2OC(C)(C)C(=O)O)CC1,11 nM,80 nM,
CC(=O)O[C@H]1C(=O)[C@@]2(C)[C@H]([C@H](OC(=O)c3ccccc3)[C@]3(O)C[C@H](OC(=O)[C@H](O)[C@@H](NC(=O)c4ccccc4)c4ccccc4)C(C)=C1C3(C)C)[C@]1(OC(C)=O)CO[C@@H]1C[C@@H]2O [PACLITAXEL],,,inhibition in vivo at 20 mg/kg (A549): 54%
C=CC[C@H]1N(C(=O)c2cnccc2C(F)(F)F)CCC[C@@]1(Oc1cc(C2CC2)cs1)C(=O)N1CCN(c2ccccc2OCCCC(=O)O)CC1,3500 nM,,
COc1ccc(C2=N[C@@H](c3ccc(Cl)cc3)[C@@H](c3ccc(Cl)cc3)N2C(=O)N2CCNC(=O)C2)c(OC(C)C)c1 [NUTLIN-3],,1900 nM,
"CCC[C@@H]1N(C(=O)c2cnccc2C(F)(F)F)CCC[C@]1(Oc1csc(C(F)(F)F)c1)C(=O)N1CCN(c2ccccc2OCC(=O)NC)CC1 (single isomer, unassigned)",4 nM,110 nM,IC50 [3]: 470 nM; IC50 (SK-UT-1): > 10000 nM; IC50 [4]: > 17000 nM; EC50 [5]: 400 nM; IC50 (SJSA-1): 300 nM; Papp A→B [8]: 18.1 ×10⁻⁶ cm/s; solubility [6]: 12 µM; CLint scaled [7]: 13 mL/min/kg; AUC/dose (Mus musculus): 2 µM·h; AUC/dose (Canis familiaris): 0.2 µM·h; AUC/dose (Rhesus monkey): 0.3 µM·h
CCC[C@H]1N(C(=O)c2cnccc2C(F)(F)F)CCC[C@@]1(Oc1csc(C(F)(F)F)c1)C(=O)N1CCN(c2ccccc2OCC(C)(C)C(=O)O)CC1,4 nM,260 nM,
CCC[C@H]1N(C(=O)c2cnccc2C(F)(F)F)CCC[C@@]1(Oc1csc(C(F)(F)F)c1)C(=O)N1CCN(c2ccccc2OCCCCC(=O)O)CC1,7 nM,170 nM,
CCC[C@@H]1N(C(=O)c2cnccc2C(F)(F)F)CCC[C@]1(Oc1cc(C(F)(F)F)n(C)n1)C(=O)N1CCN(c2ccccc2OCCO)CC1 (racemic),6300 nM,,
